“And” between values parts separate entries of the source, which are not always exact repeats. Equal entries are not always repeated. Some results are limits rather than exact numbers.

Assay [1] is filed under the species Canis familiaris. Briefly: In vitro electrophysiological activity in canine cardiac occurred is 1 uM. The class given is functional, Canis lupus familiaris, Heart.
The species entered for assay [2] is Canis familiaris. Briefly: In vitro electrophysiological evaluation in canine cardiac Purkinje fibres reported as % change for action potential duration at 10 uM at 1-100 uM concentration range. The class given is functional, Canis lupus familiaris, Purkinje fiber. Summed up: (§1)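 Canine cardiac Purkinje fibres, intracellular microelectrode recording, paced at a basic cycle length of 1 s. APD95 and Vmax read simultaneously. Compound: 10 mM stock in deionized water, diluted into Tyrode's solution, tested over the stated concentration range. Each fibre used once as its own control. Result is % change from control, given at 10 µM or as the maximum with its concentration. M = <10% decrease or an increase in Vmax.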

The species named for assay [3] is Canis familiaris. Kind of assay: In vitro electrophysiological evaluation in canine cardiac ventricular muscle reported as % change for conduction time(CT) at 0.1-100 uM concentration range; Minimal (<10% decrease or increase inCT). The class given is functional, Canis lupus familiaris, Muscle tissue. The method in brief:
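Canine right ventricular/papillary muscle strips in oxygenated Tyrode's, extracellular extra-stimulus conduction-interval method. FRP and CT are read from conduction-interval curves before and during rising concentrations. Compound is a 10 mM aqueous stock diluted into Tyrode's. Each strip is used once as its own control. Readouts are percent change from control at 10 μM, plus the maximum change with its concentration.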

For assay [4], the species on record is Canis familiaris. Kind of assay: In vitro electrophysiological activity in canine cardiac occurred is 100 uM. The class given is functional, Canis lupus familiaris, Heart.
The species entered for assay [5] is Canis familiaris. Kind of assay: In vitro electrophysiological evaluation in canine cardiac ventricular muscle reported as maximum % change for conduction time(CT) at 0.1-100 uM concentration range; Minimal (<10% decrease or increase inCT). The class given is functional, Canis lupus familiaris, Muscle tissue.
For assay [6], the species on record is Canis familiaris. Kind of assay: In vitro electrophysiological evaluation in canine cardiac Purkinje fibres reported as percent change Vmax at 10 uM at concentration range of 1-100 uM; Minimal (<10% decrease or increase in Vmax). It is filed as functional, organism-based. Particulars: Canis lupus familiaris, Purkinje fiber. Summed up:
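Canine cardiac Purkinje fibers, intracellular recording, paced at a basic cycle length of 1 s. APD95 and Vmax are recorded together across cumulative concentrations. Compound is a 10 mM aqueous stock diluted into Tyrode's solution. Each fiber is used once as its own control. Readouts are percent change from control at 10 μM, and the maximum change with the concentration where it occurred.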

The species named for assay [7] is Canis familiaris. Kind of assay: In vitro electrophysiological evaluation in canine cardiac occurred is 100 uM. The class given is functional. The following applies: Canis lupus familiaris; Heart.
The species named for assay [8] is Canis familiaris. Kind of assay: In vitro electrophysiological evaluation in canine cardiac Purkinje fibres reported as % change for action potential duration at a concentration of 10 uM. The class given is functional, Canis lupus familiaris, Purkinje fiber. Summed up: as §1
The subject of assay [9] is Canis familiaris. Briefly: Mean arterial blood pressure was determined by intraduodenal administration of two dosages of 10 mg/kg of (high dose) compound in anesthetized dogs. Value was reported for experiment 1. It is filed as functional, Canis lupus familiaris. Summed up:
(§2)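 Anesthetized dogs received two intraduodenal doses, the second cumulative (low dose/high dose). Left ventricular FRP and CT were measured 15, 30 and 45 min after dosing. Heart rate and mean blood pressure were taken during nonpacing intervals. Values are percent change from control. The vehicle was 5% dextrose in water/tragacanth. Activity was defined as ≥12% prolongation of FRP or CT.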

The species entered for assay [10] is Canis familiaris. Briefly: In vitro electrophysiological evaluation in canine cardiac Purkinje fibres reported as percent change Vmax concentration range of 0.1-100 uM; Minimal (<IO%increase or a decrease in CT). It is filed as functional. The following applies: Canis lupus familiaris; Purkinje fiber. The method in brief:
as §1

For assay [11], the system named is Canis familiaris. Kind of assay: Heart rate was determined by intraduodenal administration of two dosages of 10 mg/kg of (high dose) compound in anesthetized dogs. Value was reported for experiment 1. The class given is functional, Canis lupus familiaris. The method in brief:
(§3)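 Anesthetized dogs; compound given intraduodenally, generally as two doses, the second a cumulative (high) dose. LV functional refractory period and conduction time measured 15, 30 and 45 min after dosing; heart rate and blood pressure measured during nonpacing intervals. Values are % change from control, given per individual animal. Active if FRP or CT prolonged by ≥12%.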

The subject of assay [12] is Canis familiaris. Kind of assay: Mean arterial blood pressure was determined by intraduodenal administration of two dosages of 20 mg/kg of (high dose) compound in anesthetized dogs. Value was reported for experiment 2. The class given is functional, Canis lupus familiaris.
Assay [13] concerns Canis familiaris. Briefly: Conduction time was determined by intraduodenal administration of two dosages of 10 mg/kg(high dose) of compound in anesthetized dogs. Value was reported for experiment 1. It is filed as functional, Canis lupus familiaris. Summed up:
as §3

Assay [14] relates to Canis familiaris. Briefly: Left ventricular refractory period was determined by intraduodenal administration of two dosages of 10 mg/kg of (low dose) compound in anesthetized dogs. Value was reported for experiment 2. The class given is functional, Canis lupus familiaris, Cardiac ventricle. Summed up: as §2
In assay [15] the test system is Canis familiaris. Briefly: Heart rate was determined by intraduodenal administration of two dosages of 10 mg/kg of (low dose) compound in anesthetized dogs. Value was reported for experiment 2. The class given is functional, Canis lupus familiaris. Summed up: as §3
Assay [16] is filed under the species Canis familiaris. Kind of assay: In vitro electrophysiological evaluation in canine cardiac Purkinje fibres reported as maximum percent change Vmax concentration range of 0.1-100 uM; Minimal (<IO%increase or a decrease in CT). The class given is functional. The following applies: Canis lupus familiaris; Purkinje fiber. Summed up: as §1
In assay [17] the test system is Canis familiaris. Kind of assay: Conduction time was determined by intraduodenal administration of two dosages of 20 mg/kg (high dose) of compound in anesthetized dogs. Value was reported for experiment 2. The class given is functional, Canis lupus familiaris. The method in brief: as §3
Assay [18] is filed under the species Canis familiaris. Briefly: In vitro electrophysiological evaluation in canine cardiac Purkinje fibres reported as percent change Vmax concentration range of 0.1-10 uM; Minimal (<IO%increase or a decrease in CT). The class given is functional. Particulars: Canis lupus familiaris; Purkinje fiber. The method in brief: as §1
Assay [19] is filed under the species Canis familiaris. Briefly: In vitro electrophysiological evaluation in canine cardiac Purkinje fibres reported as maximum percent change Vmax concentration range of 0.1-100 uM. The following applies: Canis lupus familiaris; Purkinje fiber. The class given is functional. Summed up: as §1
Assay [20] deals with Canis familiaris. Kind of assay: Mean arterial blood pressure was determined by intraduodenal administration of two dosages of 10 mg/kg of (low dose) compound in anesthetized dogs. Value was reported for experiment 2. It is filed as functional, Canis lupus familiaris.
Assay [21] is filed under the species Canis familiaris. Briefly: In vitro electrophysiological evaluation in canine cardiac Purkinje fibres reported as percent change Vmax concentration range of 0.1-100 uM. The following applies: Canis lupus familiaris; Purkinje fiber. The class given is functional. The method in brief: as §1
For assay [22], the species on record is Canis familiaris. Kind of assay: (§4) In vitro electrophysiological evaluation in canine cardiac Purkinje fibres reported as % change for action potential duration at 0.1-100 uM concentration range. The class given is functional, Canis lupus familiaris, Purkinje fiber. Summed up: as §1
The test system of assay [23] is Canis familiaris. Kind of assay: Left ventricular refractory period was determined by intraduodenal administration of two dosages of 3 mg/kg of (low dose) compound in anesthetized dogs. Value was reported for experiment 1. The class given is functional, Canis lupus familiaris, Cardiac ventricle. Summed up: as §2
For assay [24], the species on record is Canis familiaris. Kind of assay: In vitro electrophysiological evaluation in canine cardiac Purkinje fibres reported as % change for action potential duration at 0.1-10 uM concentration range. It is filed as functional, Canis lupus familiaris, Purkinje fiber. Summed up: as §1
For assay [25], the system named is Canis familiaris. Briefly: Heart rate was determined by intraduodenal administration of two dosages of 3 mg/kg of (low dose) compound in anesthetized dogs. Value was reported for experiment 1. The class given is functional, Canis lupus familiaris. The method in brief: as §3
The species named for assay [26] is Canis familiaris. Kind of assay: In vitro electrophysiological activity in canine cardiac Purkinje fibres given as maximum % change for action potential duration at 0.1-100 uM concentration. It is filed as functional, Canis lupus familiaris, Purkinje fiber. The method in brief:
(§5)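 Canine cardiac Purkinje fibres, intracellular recording at 1 s basic cycle length, over cumulative concentration ranges. Compound 10 mM stock in deionized water diluted into Tyrode's. Each fibre used once as its own control. Value is the maximum % change from control in APD at 95% repolarization, with the concentration where it occurred; both values given if a biphasic response (>20% reversal) occurred.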

Assay [27] deals with Canis familiaris. Kind of assay: Left ventricular refractory period was determined by intravenous administration of two dosages of 3 mg/kg of compound in anesthetized dogs. Value was reported for experiment 1. The class given is functional, Canis lupus familiaris, Cardiac ventricle.
In assay [28] the test system is Canis familiaris. Briefly: Effective dose administered intravenously to elicit Antiarrhythmic efficacy in anesthetized dogs was reported. Value in parenthesis indicates no. of animals effective at that dose. The class given is functional, Canis lupus familiaris, Heart. Summed up: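 Dogs are anesthetized and the chest reopened. Stimulating and recording electrodes go on the myocardium. Reproducible PES-induced sustained VT or VF is confirmed first; SVT is ended by burst pacing and VF by DC countershock. Compound is given iv in 0.9% saline and inducibility retested. A dose counts as effective when SVT/VF cannot be reinduced in two of three animals.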

Assay [29] has as its system Canis familiaris. Briefly: Conduction time was determined by intraduodenal administration of two dosages of 10 mg/kg (low dose) of compound in anesthetized dogs. Value was reported for experiment 2. The class given is functional, Canis lupus familiaris. The method in brief:
as §3

Assay [30] concerns Canis familiaris. Briefly: Left ventricular refractory period was determined by intravenous administration of two dosages of 3 mg/kg of compound in anesthetized dogs. Value was reported for experiment 2. It is filed as functional, Canis lupus familiaris, Cardiac ventricle.
The species entered for assay [31] is Canis familiaris. Kind of assay: In vitro electrophysiological activity in canine cardiac Purkinje fibres given as maximum % change for action potential duration at 0.1-10 uM concentration. It is filed as functional, Canis lupus familiaris, Purkinje fiber. The method in brief:
as §5

Assay [32] concerns Canis familiaris. Briefly: Conduction time was determined by intraduodenal administration of two dosages of 3 mg/kg (low dose) of compound in anesthetized dogs. Value was reported for experiment 1. It is filed as functional, Canis lupus familiaris. Summed up: as §3
Assay [33] has as its system Canis familiaris. Kind of assay: Left ventricular refractory period was determined by intraduodenal administration of two dosages of 10 mg/kg of (high dose) compound in anesthetized dogs. Value was reported for experiment 1. The class given is functional, Canis lupus familiaris, Cardiac ventricle. The method in brief: as §2
Assay [34] concerns Canis familiaris. Kind of assay: Heart rate was determined by intraduodenal administration of two dosages of 20 mg/kg of (high dose) compound in anesthetized dogs. Value was reported for experiment 2. It is filed as functional, Canis lupus familiaris. The method in brief: as §3
Assay [35] relates to Canis familiaris. Kind of assay: Left ventricular refractory period was determined by intraduodenal administration of two dosages of 20 mg/kg of (high dose) compound in anesthetized dogs. Value was reported for experiment 2. It is filed as functional, Canis lupus familiaris, Cardiac ventricle.
The species entered for assay [36] is Canis familiaris. The assay is described as §4. The class given is functional, Canis lupus familiaris, Purkinje fiber. The method in brief: as §1
This is another data set of the same source.

In assay [37] the test system is Canis familiaris. Kind of assay: Mean arterial blood pressure was determined by intraduodenal administration of two dosages of 3 mg/kg of (low dose) compound in anesthetized dogs. Value was reported for experiment 1. The class given is functional, Canis lupus familiaris. Summed up:
as §2

On to `CCN(CC)CCNC(=O)c1ccc(N)cc1.Cl` [PROCAINAMIDE HYDROCHLORIDE], for which the APD95 in the assay filed under Canis familiaris [1] was -7%; in the assay filed under Canis familiaris [2], -1% and 0%; in the assay listed under Canis familiaris [4] it was -8% and 3%; in the assay listed under Canis familiaris [8], -4%. Moreover, the CT in the assay filed under Canis familiaris [3] and in the assay listed under Canis familiaris [5] was under 10% throughout. Further, the Vmax in the assay listed under Canis familiaris [6] was under 10%; in the assay filed under Canis familiaris [7] it was -14% and -10% (2×).
Turning to `Cl.Clc1ccc(C/C=C2\CN3CCC2CC3)cc1`, the Mean blood pressure is 25% in the assay with Canis familiaris [9], 12% in the assay with Canis familiaris [12], 12% in the assay on Canis familiaris [20] and 19% with Canis familiaris [37]. In addition, the Vmax is under 10% in the assay listed under Canis familiaris [10]; under 10% in the assay listed under Canis familiaris [16]; under 10% in the assay filed under Canis familiaris [18]; -59% in the assay filed under Canis familiaris [19]; -12% in the assay listed under Canis familiaris [21]. The HR was 4% in the assay with Canis familiaris [11], -1% with Canis familiaris [15], -2% in the assay on Canis familiaris [25] and 1% with Canis familiaris [34]. In addition, the CT with Canis familiaris [13] is listed as 3%; in the assay on Canis familiaris [17], -4%; in the assay on Canis familiaris [29], 0%; in the assay on Canis familiaris [32], 0%. Further, the “LV FRP” value worked out at 3% in the assay on Canis familiaris [14]; 5% in the assay with Canis familiaris [23]; 17% in the assay on Canis familiaris [27]; 15% in the assay with Canis familiaris [30]; 3% with Canis familiaris [33]; 2% with Canis familiaris [35]. The APD95 in the assay listed under Canis familiaris [22] is 16%; in the assay filed under Canis familiaris [24], 29%; in the assay listed under Canis familiaris [26], 35% and 50%; in the assay filed under Canis familiaris [31], 29%; in the assay filed under Canis familiaris [36] it was 50%. Besides, in the assay with Canis familiaris [28], the Effective dose is 0.1 mg/kg and 0.3 mg/kg.

Source of the values: ChEMBL document CHEMBL1123566, “Synthesis and cardiac electrophysiological activity of 2- and 3-[(substituted phenyl)alkyl]quinuclidines. Structure-activity relationships” (1987).
